Molecules are shown by their SMILES. Screen size: about 290,000 compounds; about 1,600 (0.55%) were called active.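 How the source made its calls: active means inhibition above the mean of all tested compounds plus 3 SD, set per campaign (cut at about 35% in these data); inactive means the rest.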 The sample as a whole holds a higher share of actives than the screen did.

In the test the test system is Hepatitis C virus NS3 helicase. Description: HCV NS3 DNA unwinding blockers – biochemical, Cy5 molecular beacon fluorescence, primary screen (AID 1800).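 Further: 0% = DMSO wells and 100% = thioflavine S control wells.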 Conditions: at 10.9 µM, hits give high values. In a few lines:
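System: Hepatitis C virus NS3 helicase domain fragment enzyme | Reagent: Annealed dual-labelled DNA beacon duplex, ATP-started | Compound dosing: 10.9 µM single point, 0.8% DMSO | Incubation: 1 h reaction at 25 °C, ATP-initiated | Technique: Cy5 fluorescence | Evaluation: Percent inhibition from t60/t0 fluorescence ratio | Benchmarks: Low DMSO, high thioflavine S at 110 µM | Replication: Singlicate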
As for `COc1ccc(/C=N/OCc2ccccc2C#N)c(OC)c1`, the inhibition (in general, the drop in the measured response relative to a control, in per cent) was -11.6% (inactive).
`Cc1ccc(SC(CC(=O)c2ccc(C(C)(C)C)cc2)C(=O)O)cc1` (centres undefined): the inhibition was 44.4% (active).
With `CC(=O)c1ccccc1OCc1ccc(C(=O)c2ccccc2)cc1` the figure was -8.3% (inactive).
With `O=C(Oc1ccc([N+](=O)[O-])cc1)c1ccc(Cl)c(S(=O)(=O)N2CCCCC2)c1` the figure was 7.15% (inactive).
With `Oc1ccc(C2Nc3cccc4cccc(c34)N2)cc1` the figure was 9.35% (inactive); with `O=C(N/N=C/c1ccco1)c1csc2c1CCCC2`, 42.9% (active); with `NC(=O)c1sc2nc3c(c(-c4ccccc4)c2c1N)CCC3`, 1.99% (inactive).
As for `COC(=O)CN1C(=O)C(O)=C(C(C)=O)C1c1ccc([N+](=O)[O-])cc1` (centres undefined), the inhibition is -0.09% (inactive).
The same measure for `O=C(Oc1ccc(C(=S)N2CCOCC2)cc1)c1ccc(F)cc1`: -0.77% (inactive); for `Nc1c(Cl)cc(-c2csc(N3CCCC3c3nc4cc(Cl)c(Cl)cc4n3CCOCCO)n2)cc1Cl` (centres undefined): -4.48% (inactive); for `CCOC(=O)c1c(-c2ccccc2)oc2cc(Br)c(O)cc12`: -8.03% (inactive).
On to `Cc1ccc(C(=O)COC(=O)CCN2C(=O)C3C4CCC(C4)C3C2=O)cc1C` (centres undefined), for which the inhibition was 19.3% (inactive).
With `O=C(CSCc1ccccc1)Nc1ccccc1` the figure was -0.15% (inactive); with `Cc1cccc(NC(=O)NC(=S)NC(=O)c2ccccc2)c1`, 7.16% (inactive).
With `CC(=O)Oc1cccc(N2C(=O)CC(Nc3ccc(N4CCOCC4)cc3)C2=O)c1` (centres undefined) the figure was 48.2% (active); with `CCOC(=O)/C=c1\s/c(=C\c2ccc(C#N)cc2)c(=O)n1CC(=O)Nc1cccc(C)c1C`, 12.5% (inactive).
The same measure for `COc1ccc(S(=O)(=O)NCC(=O)NC2CC2)cc1OC`: 22.6% (inactive); for `Cc1cc(S(=O)(=O)N2CCOCC2)ccc1OCC(=O)N1CCOCC1`: -4.99% (inactive).
On to `CCOC(=O)c1c(-c2ccccc2)oc2ccc(OCC(N)=O)cc12`, for which the inhibition is -0.28% (inactive).
As for `CCCOc1ccc(C2C(C(=O)c3ccc(C)o3)=C(O)C(=O)N2CCCn2ccnc2)cc1` (centres undefined), the inhibition was -15.3% (inactive).
Regarding `CC(C)c1ccc(S(=O)(=O)N2CCN(C(=O)c3ccc(N4CCCC4)c([N+](=O)[O-])c3)CC2)cc1`, the inhibition is -8.12% (inactive).
Regarding `CS(=O)(=O)C1=NN2C(=N)/C(=C\c3ccc(OCCOc4ccccc4)cc3)C(=O)N=C2S1`, the inhibition is 7.31% (inactive).
With `Oc1oc(-c2ccccc2Br)nc1/C=N/c1ccccn1` the figure was -6.78% (inactive); with `CCSc1nc2sc3c(c2c(=O)n1-c1ccc(C)cc1)CCN(C)C3`, -28.2% (inactive).
The same measure for `Cc1ccccc1Nc1nnc(SCC(=O)c2cc3ccccc3o2)s1`: 47.4% (active).
Take `COc1cc2ccccc2cc1C(=O)Nc1ccc(N2CCOCC2)cc1`: the inhibition was -2.47% (inactive).
As for `Cc1cc(C)c(OCC(=O)N/N=C/c2ccco2)c(C)c1`, the inhibition is -4.49% (inactive).
With `CS/C(=C\C(=O)c1ccco1)Nc1ccccc1Cl` the figure was 64.5% (active); with `O=Cc1c(NCCc2cccc(F)c2)c2ccccc2[nH]c1=O`, 0.14% (inactive).

Source of the values: PubChem BioAssay AID1800 (The Scripps Research Institute Molecular Screening Center, 2009).
